Source: PubChem
NRP1-CendR mod – modulators of CendR peptide binding to NRP-1, primary screen, biochemical, fluorescence polarization, uHTS. inhibition, % at 25 µM. AID 602438, 2012. FAM-RPARPAR peptide binding to NRP-1. 360,000 compounds, 0.85% hits;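 active = inhibition or corrected inhibition above about 18%, plus a signal ratio from 0.5 to 1.5, limit read from the data, passing the limit was not always enough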
Target sequence (O14786 whole entry, looked up): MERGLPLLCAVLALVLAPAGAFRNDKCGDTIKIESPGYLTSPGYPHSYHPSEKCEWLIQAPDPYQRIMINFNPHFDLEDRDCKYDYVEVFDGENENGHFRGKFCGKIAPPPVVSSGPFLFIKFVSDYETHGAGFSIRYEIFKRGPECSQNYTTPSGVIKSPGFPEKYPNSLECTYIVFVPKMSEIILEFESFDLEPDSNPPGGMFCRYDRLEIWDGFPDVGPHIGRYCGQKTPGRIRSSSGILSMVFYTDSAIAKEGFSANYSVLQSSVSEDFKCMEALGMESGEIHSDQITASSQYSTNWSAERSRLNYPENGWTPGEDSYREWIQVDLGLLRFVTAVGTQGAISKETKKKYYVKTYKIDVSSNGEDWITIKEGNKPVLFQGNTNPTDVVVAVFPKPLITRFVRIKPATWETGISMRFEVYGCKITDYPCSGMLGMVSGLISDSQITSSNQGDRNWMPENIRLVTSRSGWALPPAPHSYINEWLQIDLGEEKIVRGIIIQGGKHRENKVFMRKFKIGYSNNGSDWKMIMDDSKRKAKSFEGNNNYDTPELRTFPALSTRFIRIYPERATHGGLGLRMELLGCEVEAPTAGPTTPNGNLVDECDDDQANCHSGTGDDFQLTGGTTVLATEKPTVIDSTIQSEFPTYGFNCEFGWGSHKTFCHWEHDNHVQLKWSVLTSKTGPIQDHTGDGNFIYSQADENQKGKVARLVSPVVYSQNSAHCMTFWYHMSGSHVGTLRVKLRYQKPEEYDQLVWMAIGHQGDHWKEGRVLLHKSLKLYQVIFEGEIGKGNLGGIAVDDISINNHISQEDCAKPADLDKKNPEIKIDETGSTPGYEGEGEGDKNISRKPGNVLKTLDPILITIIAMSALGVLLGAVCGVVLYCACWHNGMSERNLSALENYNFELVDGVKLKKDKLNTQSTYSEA
iPSC survival up – enhancers of single-cell hiPSC survival, primary screen, ATPlite luminescence; 100% = ROCK inhibitor wells, 0% = DMSO; survival enhancement, % at 20 µM; 360,000 compounds, 0.044% hits; AID 602274, 2012; in the data active = survival enhancement above about 18%;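 note: cells exposed to compounds for 16 hours before the ATP read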
MT1-MMP act inh – blockers of MT1-MMP proenzyme processing, primary screen, HT1080 RFP-PRO-GFP cells, GFP/RFP fluorescence. Matrix metalloproteinase-14 (Homo sapiens), P50281. GFP/RFP ratio fluorescence, overnight; percent of plate control window, DMSO zero. GFP/RFP ratio change, % at 20 µM. 360,000 compounds, 0.061% hits;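 active = GFP/RFP ratio change of at least 30% with cell ATP level not reduced by more than half and red fluorescence within 50% of control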
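system = RFP-PRO-GFP reporter HT1080 cells | dosing = 20 µM single dose, 1% DMSO | timing = overnight cell settling, then overnight compound exposure, 37 °C, 5% CO2 | read-out basis = GFP/RFP fluorescence ratio | controls = DMSO and RFP-L50D-GFP cell wells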
SKN-1 inh – suppressors of acrylamide-induced Pgst-4::GFP reporter in worms, primary screen, SKN-1 inhibitor project, whole organism, uHTS, GFP/RFP fluorescence ratio, strain VP596; C. elegans VP596 Pgst-4::GFP/RFP ratio, 24 h; inhibition, % at 21.8 µM; 360,000 compounds, 0.49% hits; AID 624304, 2012;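 active = interference check ratio from 0.5 to 1.5 plus GFP to RFP signal ratio inhibition reaching or exceeding a fixed threshold, cut at about 30% in these data, passing the limit was not always enough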
Numbers stand for hits; i = inactive; nt = no result given. Rows were chosen to be rich in hits. Some 1.4% of all compounds tested hit in one or more screens of this group.

SMILES | NRP1-CendR mod | iPSC survival up | MT1-MMP act inh | SKN-1 inh
CCN(C(=O)COC(=O)CNC(=O)c1ccc(F)cc1)C1CCS(=O)(=O)C1 (stereo not drawn) | 28 | i | i | i
O=C(O)CSc1nnc(-c2ccc(Cl)cc2Cl)n1Cc1ccccc1 | i | i | i | i
Cc1ccc(C(C)(C)C)cc1S(=O)(=O)Nc1nc2ccccc2nc1Cl | i | i | i | i
COC(=O)c1sccc1NC(=O)c1ccnn1C | 25 | i | i | i
COc1cc(OC)c(OC)cc1CNC(=O)c1cc(=O)c2ccccc2o1 | i | i | i | i
O=[N+]([O-])c1cccc(/C=C/c2nc[nH]c2[N+](=O)[O-])c1 | i | i | i | i
Cc1c(Br)c(-c2n[nH]c(=S)n2Cc2ccco2)nn1C | i | i | i | i
Cc1ccc(C(=O)Nc2ncc([N+](=O)[O-])s2)cc1 | i | i | i | 37.4
CN1C(=O)[C@H]2[C@@H](C3CC3)N3C(=O)CN(Cc4ccccn4)C(=O)[C@@]3(Cc3ccccc3)[C@H]2C1=O | i | i | i | i
C[C@@H](NC(=O)c1nc[nH]c1C(=O)N1CCN(c2ccccc2)CC1)c1ccccc1 | 22 | i | i | i
O=C(c1ccccn1)N1CCN(S(=O)(=O)c2ccccc2)CC1 | 24.0 | i | i | i
O=C(Nc1nccs1)C(Br)C(Br)c1ccccc1 (stereo not drawn) | i | i | i | i
CN(C(=O)CSCC(=O)Nc1ccc(Cl)cc1)C1CCCCC1 | i | i | i | 37
C1CCc2c(nnc3c2-c2nonc2CC3)C1 | i | i | i | i
O=S(=O)(O)c1cc(O)c2c(O)c(N=Nc3cc(Cl)ccc3O)c(S(=O)(=O)O)cc2c1 | i | i | 77 | i
COc1ccccc1CCC(=O)N(Cc1ccccc1)c1c(N)n(Cc2ccccc2)c(=O)[nH]c1=O | i | i | i | i
O=C1/C(=C/c2cccs2)SC(=S)N1CC(=O)N1CCCCC1CCO (stereo not drawn) | i | i | i | 43.7
Cc1ccc(NC(=O)c2nc[nH]c2C(=O)N2CCN(C(=O)OC(C)(C)C)CC2)cc1 | i | i | i | i
O=C(O)C1CCN(S(=O)(=O)Cc2ccccc2)CC1 | i | i | i | i
O=C(NCC(=O)N(Cc1cccs1)C(C(=O)NC1CCCC1)c1cccnc1)c1ccco1 (stereo not drawn) | i | i | i | i
Fc1ccccc1C(c1nnnn1C1CCCC1)N1CCN(Cc2ccccc2)CC1 (stereo not drawn) | 22 | i | i | i
O=C(c1ccccc1)c1ccc(OCC(O)CN2CCN(S(=O)(=O)N3CCCCC3)CC2)cc1 (stereo not drawn) | i | i | i | i
Cc1cccc(C(=O)N[C@@H]2c3ccccc3C[C@@H]2O)n1 | i | i | i | i
CCOC(=O)CSc1nnc2n(C3CCCCC3)c(=O)c3c4c(sc3n12)CCCC4 | i | i | i | i
Clc1ccccc1-c1nc(-c2ccncc2)no1 | i | i | i | 46
SMILES | NRP1-CendR mod | iPSC survival up | MT1-MMP act inh | SKN-1 inh
CCCCn1c(N)c(N(CCC(C)C)C(=O)C2CC(=O)N(c3cccc(SC)c3)C2)c(=O)[nH]c1=O (stereo not drawn) | i | i | i | i
CC(C)(C)OC(=O)NCc1ccc(CNC(=O)c2nc[nH]c2C(=O)N2CCN(C(=O)OC(C)(C)C)CC2)cc1 | 27 | i | i | i
N/C(=N\OC(=O)c1ccccc1Cl)c1ccccc1 | i | i | i | 61
COc1cc(C2Nc3cccc4cccc(c34)N2)cc(OC)c1OC(C)=O | 25 | i | i | i
COC(=O)c1cc(-c2ccc(Br)cc2)n[nH]1 | i | i | i | 36
O=C(CSc1nc2ccccc2s1)N/N=C/c1ccco1 | i | i | i | i
O=C(c1ccc(Cl)c(S(=O)(=O)N2CCCC2)c1)N1CCN(c2ccccc2)CC1 | 36.9 | i | i | i
O=C(O)CC12CC3CC(C1)CC(n1ncc(NCC4CCCO4)c(Cl)c1=O)(C3)C2 (stereo not drawn) | 25 | i | i | i
CCC(C)(C(=O)NC1CCCC1)N(C)C(=O)Cc1c[nH]c2ccccc12 (stereo not drawn) | i | i | i | i
CCn1c(=O)c(CCC(=O)NCCN2CCOCC2)c(C)c2c(C)nn(-c3cccc(C)c3)c21 | 28 | i | i | i
CCOc1cc(C(c2c(C)[nH][nH]c2=O)c2c(C)[nH][nH]c2=O)ccc1OS(=O)(=O)c1ccc(C)cc1 | i | i | i | 46
Cc1ccc(N/C=C/C(=O)c2cccs2)cc1C | i | i | i | 39
Cc1ccc(N(CC(=O)NCC2CCCO2)S(=O)(=O)c2ccc(Cl)cc2)cc1C (stereo not drawn) | i | i | i | 35.1
O=C1CSC(=S)N1Nc1ccccc1 | i | i | i | 36
COc1ccc(NC(=O)CN2CCN(C3c4ccccc4-c4ccccc43)CC2)c(OC)c1 | i | i | i | i
CCc1ccc(OCC(=O)NN2Cc3ccccc3C2=N)cc1 | i | i | i | i
COc1ccc2oc(C(=O)OCC(=O)N3CCC(C)CC3)c(C)c2c1 | i | i | i | i
O=[N+]([O-])c1ccc(Nc2nccc(Cl)n2)cc1 | i | i | i | 45
CCN(CC(=O)Nc1cccc(C(C)=O)c1)S(=O)(=O)c1ccc(C)cc1 | 43 | i | i | i
O=C(NCc1ccccc1)c1ccc(-c2cn[nH]c2)c2ccoc12 | i | 107.0 | i | i
CCOc1ccc(S(=O)(=O)NC2=NCCCCC2)cc1 | 17.6 | i | i | i
Cn1c(=O)c2c(nc(CN3CCN(C(=O)c4ccco4)CC3)n2Cc2ccc(F)cc2)n(C)c1=O | 28 | i | i | i
C[C@H]1CN=C(N(C)C)N1CCC1CCCCC1 | 30 | i | i | i
O=C(CN1C(=O)c2ccccc2C1=O)Nc1cccc(Cl)c1 | i | i | i | i
O=C(c1ccc(Cl)c(S(=O)(=O)N2CCCCC2)c1)N1CCN(c2ccccc2)CC1 | i | i | i | i
SMILES | NRP1-CendR mod | iPSC survival up | MT1-MMP act inh | SKN-1 inh
CCC(c1nnnn1CCOC)N1CCN(Cc2ccccc2)CC1 (stereo not drawn) | i | i | nt | 36
CN1c2ccccc2C(C)(C)C12CC(c1cccc(S(=O)(=O)N3CCCC3)c1)=NO2 (stereo not drawn) | i | i | i | i
COc1ccc(OC)c(/C=C/C(=O)NCCc2nc3ccccc3[nH]2)c1 | i | i | i | i
COc1ccccc1N1CCN(c2ccc3cc(S(=O)(=O)N4CCCCC4)ccc3n2)CC1 | i | i | i | i
CC1(C)Cc2c(C#N)c(SCC(=O)c3ccccc3)nc(N3CCOCC3)c2CS1 | i | 20 | i | i
Cc1cc(C(=O)Nc2ccc(F)c(Cl)c2)on1 | i | i | i | i
O=C1[C@H]2[C@H](C=CC[C@H]2C(=O)N2CCN(c3ccccc3)CC2)CCN1Cc1ccc(Cl)c(Cl)c1 | i | i | i | i
